According to ChEMBL document CHEMBL1145495, “Polyamine effects on antibiotic susceptibility in bacteria” (2007):
In brackets after ≈: the same amount, converted by molar mass.

What was measured:
[1] = system: Staphylococcus aureus; test: Antibacterial activity against Staphylococcus aureus N315 after 14 to 16 hrs by broth dilution method; format: functional
Method in brief: (§1)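 CLSI broth dilution in cation-adjusted Mueller-Hinton broth with serial twofold dilutions, with or without spermine or spermidine added. Overnight cultures were diluted in saline to OD600 0.1–0.12, and about 10^5 CFU were inoculated. Incubation was 14–16 h at 37°C. MIC was confirmed in three independent experiments. E. coli acrA mutants were tested with 1 mM spermine; P. aeruginosa isolates with 1 mM spermine or 20 mM spermidine.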

[2] = system: Staphylococcus aureus; test: Antibacterial activity against Staphylococcus aureus Mu50 after 14 to 16 hrs by broth dilution method; format: functional
[3] = system: Staphylococcus aureus; test: Antibacterial activity against Staphylococcus aureus ATCC 3556 after 14 to 16 hrs by broth dilution method; format: functional
[4] = system: Escherichia coli; test: Antibacterial activity against Escherichia coli K10 after 14 to 16 hrs by broth dilution method; format: functional
[5] = system: Escherichia coli; test: Antibacterial activity against Escherichia coli K12 after 14 to 16 hrs by broth dilution method; format: functional
[6] = system: Escherichia coli; test: Antibacterial activity against Escherichia coli C921-61 after 14 to 16 hrs by broth dilution method; format: functional
[7] = system: Salmonella typhimurium; test: Antibacterial activity against Salmonella enterica serovar Typhimurium LT2 after 14 to 16 hrs by broth dilution method; format: functional, Salmonella enterica subsp. enterica serovar Typhimurium
[8] = system: Pseudomonas aeruginosa; test: Antibacterial activity against Pseudomonas aeruginosa PAO1 after 14 to 16 hrs by broth dilution method; format: functional
[9] = system: Pseudomonas aeruginosa; test: Antibacterial activity against Pseudomonas aeruginosa F4980 after 14 to 16 hrs by broth dilution method; format: functional; method in brief: as §1
[10] = system: Pseudomonas aeruginosa; test: Antibacterial activity against Pseudomonas aeruginosa F66336 after 14 to 16 hrs by broth dilution method; format: functional
[11] = system: Pseudomonas aeruginosa; test: Antibacterial activity against Pseudomonas aeruginosa M38100A after 14 to 16 hrs by broth dilution method; format: functional
[12] = system: Pseudomonas aeruginosa; test: Antibacterial activity against Pseudomonas aeruginosa T2095 after 14 to 16 hrs by broth dilution method; format: functional
[13] = system: Pseudomonas aeruginosa; test: Antibacterial activity against Pseudomonas aeruginosa T15464 after 14 to 16 hrs by broth dilution method; format: functional; method in brief: as §1
[14] = system: Escherichia coli; test: Antibacterial activity against Escherichia coli W4573 assessed as inhibition of AcrAB efflux pump after 14 to 16 hrs by broth dilution method; format: functional
[15] = system: Escherichia coli; test: Antibacterial activity against Escherichia coli N43 acrA mutant assessed as inhibition of AcrAB efflux pump after 14 to 16 hrs by broth dilution method; format: functional; method in brief: as §1
[16] = system: Escherichia coli; test: Antibacterial activity against Escherichia coli N818 delta acrA mutant assessed as inhibition of AcrAB efflux pump after 14 to 16 hrs by broth dilution method; format: functional; method in brief: as §1
[17] = system: Pseudomonas aeruginosa; test: Antibacterial activity against Pseudomonas aeruginosa H4563 after 14 to 16 hrs by broth dilution method; format: functional
[18] = system: Pseudomonas aeruginosa; test: Antibacterial activity against Pseudomonas aeruginosa M22152 after 14 to 16 hrs by broth dilution method; format: functional; method in brief: as §1
[19] = system: Pseudomonas aeruginosa; test: Antibacterial activity against Pseudomonas aeruginosa M38100B after 14 to 16 hrs by broth dilution method; format: functional
[20] = system: Pseudomonas aeruginosa; test: Antibacterial activity against Pseudomonas aeruginosa T6268 after 14 to 16 hrs by broth dilution method; format: functional
[21] = system: Pseudomonas aeruginosa; test: Antibacterial activity against streptomycin-resistant Pseudomonas aeruginosa DK100 after 14 to 16 hrs by broth dilution method; format: functional; method in brief: as §1
[22] = system: Pseudomonas aeruginosa; test: Antibacterial activity against streptomycin and gentamycin-resistant Pseudomonas aeruginosa DK101 containing oprD mutant after 14 to 16 hrs by broth dilution method; format: functional; method in brief: as §1
[23] = system: Pseudomonas aeruginosa; test: Antibacterial activity against Pseudomonas aeruginosa DK101 containing pAU48 expressing oprD after 14 to 16 hrs by broth dilution method; format: functional

Row | SMILES | MIC [1] | MIC [2] | MIC [3] | MIC [4] | MIC [5] | MIC [6] | MIC [7] | other results
1 | CC1(C)S[C@@H]2[C@H](NC(=O)[C@H](N)c3ccc(O)cc3)C(=O)N2[C@H]1C(=O)O [AMOXICILLIN] | 16 µg/mL | 16 µg/mL | 1 µg/mL |  |  |  |  | 
2 | CC1(C)S[C@@H]2[C@H](NC(=O)[C@H](N)c3ccccc3)C(=O)N2[C@H]1C(=O)O [AMPICILLIN] | 128 µg/mL | 64 µg/mL | 2 µg/mL | 8 µg/mL | 4 µg/mL | 4 µg/mL | 4 µg/mL | 
3 | CC1(C)S[C@@H]2[C@H](NC(=O)[C@H](NC(=O)N3CCNC3=O)c3ccccc3)C(=O)N2[C@H]1C(=O)O [AZLOCILLIN] | 16 µg/mL | 16 µg/mL | 0.5 µg/mL | 16 µg/mL | 16 µg/mL | 8 µg/mL | 16 µg/mL | 
4 | CCN1CCN(C(=O)N[C@@H](C(=O)N[C@@H]2C(=O)N3C(C(=O)O)=C(CSc4nnnn4C)CS[C@H]23)c2ccc(O)cc2)C(=O)C1=O [CEFOPERAZONE] | 4 µg/mL | > 1020 µg/mL | 1 µg/mL |  |  |  |  | 
5 | CO/N=C(\C(=O)N[C@@H]1C(=O)N2C(C(=O)O)=C(COC(C)=O)CS[C@H]12)c1csc(N)n1 [CEFOTAXIME] | 2 µg/mL | > 1020 µg/mL | 0.5 µg/mL |  |  |  |  | 
6 | CC(C)(O/N=C(\C(=O)N[C@@H]1C(=O)N2C(C(=O)[O-])=C(C[n+]3ccccc3)CS[C@H]12)c1csc(N)n1)C(=O)O [CEFTAZIDIME] | 32 µg/mL | 512 µg/mL | 8 µg/mL |  |  |  |  | 
7 | CO/N=C(\C(=O)N[C@@H]1C(=O)N2C(C(=O)O)=C(CSc3nc(=O)c(O)nn3C)CS[C@H]12)c1csc(N)n1 [CEFTRIAXONE] | 4 µg/mL | > 1020 µg/mL | 2 µg/mL |  |  |  |  | 
8 | O=C(Cc1cccs1)N[C@@H]1C(=O)N2C(C(=O)[O-])=C(C[n+]3ccccc3)CS[C@H]12 [CEPHALORIDINE] | 1 µg/mL | 16 µg/mL | < 0.06 µg/mL | 8 µg/mL | 4 µg/mL | 4 µg/mL | 0.015 µg/mL | 
9 | CC(=O)OCC1=C(C(=O)O)N2C(=O)[C@@H](NC(=O)Cc3cccs3)[C@H]2SC1 [CEPHALOTHIN] | 1 µg/mL | 64 µg/mL | 0.5 µg/mL |  |  |  |  | 
10 | O=C(N[C@H](CO)[C@H](O)c1ccc([N+](=O)[O-])cc1)C(Cl)Cl [CHLORAMPHENICOL] | 8 µg/mL | 8 µg/mL | 8 µg/mL |  | 32 µg/mL | 4 µg/mL | 2 µg/mL | MIC [8]: 128 µg/mL (≈ 396 µM); MIC [9]: 32 µg/mL (≈ 99 µM); MIC [10]: 8 µg/mL (≈ 24.8 µM); MIC [11]: 4 µg/mL (≈ 12.4 µM); MIC [12]: 32 µg/mL (≈ 99 µM); MIC [13]: 32 µg/mL (≈ 99 µM); MIC [14]: 8 µg/mL (≈ 24.8 µM); MIC [15]: 2 µg/mL (≈ 6.19 µM); MIC [16]: 2 µg/mL (≈ 6.19 µM)
11 | O=C(O)c1cn(C2CC2)c2cc(N3CCNCC3)c(F)cc2c1=O [CIPROFLOXACIN] | 1 µg/mL | 64 µg/mL | 0.25 µg/mL | ≤ 0.03 µg/mL | ≤ 0.03 µg/mL | ≤ 0.03 µg/mL | ≤ 0.03 µg/mL | MIC [9]: 4 µg/mL (≈ 12.1 µM); MIC [17]: 128 µg/mL (≈ 386 µM); MIC [18]: 4 µg/mL (≈ 12.1 µM); MIC [19]: 32 µg/mL (≈ 96.6 µM); MIC [20]: 4 µg/mL (≈ 12.1 µM)
12 | Cc1onc(-c2ccccc2Cl)c1C(=O)N[C@@H]1C(=O)N2[C@@H]1SC(C)(C)[C@@H]2C(=O)O [CLOXACILLIN] | 8 µg/mL | ≥ 512 µg/mL | 0.12 µg/mL |  |  |  |  | 
13 | CC[C@H]1OC(=O)[C@H](C)[C@@H](O[C@H]2C[C@@](C)(OC)[C@@H](O)[C@H](C)O2)[C@H](C)[C@@H](O[C@@H]2O[C@H](C)C[C@H](N(C)C)[C@H]2O)[C@](C)(O)C[C@@H](C)C(=O)[C@H](C)[C@@H](O)[C@]1(C)O [ERYTHROMYCIN] |  |  |  | 64 µg/mL | 64 µg/mL | 64 µg/mL | 64 µg/mL | 
14 | CC(=O)O[C@H]1C[C@@]2(C)[C@@H](C[C@@H](O)[C@H]3[C@@]4(C)CC[C@@H](O)[C@@H](C)[C@@H]4CC[C@@]32C)/C1=C(\CCC=C(C)C)C(=O)O [FUSIDIC ACID] |  |  |  | > 1020 µg/mL | 1020 µg/mL | 1020 µg/mL | > 1020 µg/mL | 
15 | C[C@@H](O)[C@H]1C(=O)N2C(C(=O)O)=C(SCCNC=N)C[C@H]12 [IMIPENEM ANHYDROUS] |  |  |  |  |  |  |  | MIC [21]: 4 µg/mL (≈ 13.4 µM); MIC [22]: 32 µg/mL (≈ 107 µM); MIC [23]: 0.5 µg/mL (≈ 1.67 µM)
16 | NC[C@H]1O[C@H](O[C@H]2[C@H](O)[C@@H](O[C@H]3O[C@H](CO)[C@@H](O)[C@H](N)[C@H]3O)[C@H](N)C[C@@H]2N)[C@H](O)[C@@H](O)[C@@H]1O [KANAMYCIN] |  |  |  | 2 µg/mL | 4 µg/mL | 4 µg/mL | 4 µg/mL | 
17 | CO[C@@H]1[C@@H](OC(N)=O)[C@@H](O)[C@H](Oc2ccc3c(O)c(NC(=O)c4ccc(O)c(CC=C(C)C)c4)c(=O)oc3c2C)OC1(C)C [NOVOBIOCIN] |  |  |  | > 1020 µg/mL | > 1020 µg/mL | 512 µg/mL | > 1020 µg/mL | 
18 | CC1(C)S[C@@H]2[C@H](NC(=O)Cc3ccccc3)C(=O)N2[C@H]1C(=O)O [PENICILLIN G] | 32 µg/mL | 32 µg/mL | ≤ 0.06 µg/mL | 64 µg/mL | 64 µg/mL |  | 16 µg/mL | 
19 | CCN1CCN(C(=O)N[C@@H](C(=O)N[C@@H]2C(=O)N3[C@@H]2SC(C)(C)[C@@H]3C(=O)O)c2ccccc2)C(=O)C1=O [PIPERACILLIN] | 32 µg/mL | 128 µg/mL | 0.5 µg/mL | 2 µg/mL | 2 µg/mL | 2 µg/mL | 4 µg/mL | 
20 | CN[C@@H]1[C@H](O)[C@H](NC)[C@H]2O[C@@]3(O)C(=O)C[C@@H](C)O[C@H]3O[C@@H]2[C@H]1O [SPECTINOMYCIN] |  |  |  | 16 µg/mL | 16 µg/mL | 16 µg/mL | 32 µg/mL | 
21 | NCCCNCCCCNCCCN [SPERMINE] | 4 mM | 4 mM | 4 mM | 1 mM | > 16 mM | > 16 mM | 2 mM | 
22 | CN(C)[C@@H]1C(O)=C(C(N)=O)C(=O)[C@@]2(O)C(O)=C3C(=O)c4c(O)cccc4[C@@](C)(O)[C@H]3C[C@@H]12 [TETRACYCLINE] | 0.12 µg/mL | 32 µg/mL | 0.12 µg/mL | 8 µg/mL | 8 µg/mL | 2 µg/mL | 2 µg/mL | MIC [14]: 2 µg/mL (≈ 4.5 µM); MIC [15]: 0.5 µg/mL (≈ 1.13 µM); MIC [16]: 0.5 µg/mL (≈ 1.13 µM)
23 | CC1(C)S[C@@H]2[C@H](NC(=O)[C@H](C(=O)O)c3ccsc3)C(=O)N2[C@H]1C(=O)O [TICARCILLIN] | 32 µg/mL | 512 µg/mL | 1 µg/mL | 8 µg/mL | 8 µg/mL | 4 µg/mL | 4 µg/mL | 
